According to the array DNA melting data of Ke et al. (doi:10.1101/2024.01.08.574731):

What was measured:
[1] = folding enthalpy; higher = less favourable; fluorescence melt of hairpins on a sequencing array, two-state fit; settings: sodium 0.088 M
In short: (§1)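 On a sequenced MiSeq flow cell, library hairpins with annealed Cy3 and quencher oligos were imaged for Cy3 fluorescence in 2.5 °C steps up to 60 °C, in 50 mM Na-HEPES pH 8.0, 25 mM NaCl. Normalisation used pre-quench Cy3 and control constructs. Bootstrapped two-state fits gave melting temperature and folding enthalpy, combined by inverse variance across four replicates and with fitted temperatures raised by 9.35 °C to match UV melts.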

[2] = melting temperature; fluorescence melt of hairpins on a sequencing array, two-state fit, raised by 9.35 °C to match UV melts; settings: sodium 0.088 M
In short: as §1

Sequence | folding enthalpy [1] | Tm [2]
GAGATGCGAAAGCACCTC (((.(((....))).))) | -23.9 kcal/mol | 49 °C
GCTCTGCGAAAGCATCGC ((..(((....)))..)) | -16.3 kcal/mol | 35.4 °C
GAACTTGGAAACAGGTTC ((((.((....)).)))) | -32.2 kcal/mol | 41 °C
GGTGCTCGAAAGAGACC (((.(((....)))))) | -19.4 kcal/mol | 46.5 °C
GGCCCACGAAAGTGCGCC (((.(((....))).))) | -42.5 kcal/mol | 55.8 °C
GATCCCAATTGGGATC ((((((....)))))) | -38.2 kcal/mol | 61.5 °C
GCGCTGGGAAACCAGCAC (.(((((....))))).) | -11.9 kcal/mol | 50.4 °C
GTACTAGGAAACTGGTAC ((((.((....)).)))) | -31.4 kcal/mol | 42.2 °C
GTGGACGAAAGTCAGCAC ((((((....)))..))) | -16.1 kcal/mol | 40.3 °C
GATCGGACGCCCGATC ((((((....)))))) | -38 kcal/mol | 57.3 °C
GCTCCTGGAAACGGGAGC (((((.(....).))))) | -41.1 kcal/mol | 59.5 °C
GCTCGCGAAAGCGAAAGC ((((((....)))..))) | -14.4 kcal/mol | 54.3 °C
GATCGTTACTACGATC ((((((....)))))) | -42.8 kcal/mol | 55.1 °C
GCCTAGCGAAAGCGTGGC (((..((....))..))) | -30.2 kcal/mol | 64.5 °C
GCGCCCGAAAGGGCCCGC ((((((....)))..))) | -9.91 kcal/mol | 44.7 °C
GCGATTGGAAACGATCGC (((((.(....).))))) | -49 kcal/mol | 56.4 °C
GATCACGTACGTGATC ((((((....)))))) | -47.7 kcal/mol | 64 °C
GCCTCCGAAAGGAAAGGC ((((((....)))..))) | -29.6 kcal/mol | 53 °C
GATCCACAGTTGGATC ((((((....)))))) | -41 kcal/mol | 49.3 °C
GTAACACGAAAGTGATAC (((.(((....))).))) | -25.5 kcal/mol | 46.8 °C
CATATGAAAATATG (((((....))))) | -11.8 kcal/mol | 32.2 °C
GCCCTCGAAAGAGCTGGC ((((((....)))..))) | -24.7 kcal/mol | 42.3 °C
GACAGCGGAAACGTTGTC ((((.((....)).)))) | -37.2 kcal/mol | 51.9 °C
GATCCAGCGTTGGATC ((((((....)))))) | -44.2 kcal/mol | 49.6 °C

Sequence | folding enthalpy [1] | Tm [2]
GCGTCTGGAAACGGACGC (((((.(....).))))) | -48.5 kcal/mol | 64.3 °C
GCCTGCGAAAGCAGCGGC ((((((....)))..))) | -14 kcal/mol | 61.6 °C
GATCTTGGAGAAGATC ((((((....)))))) | -29.8 kcal/mol | 43.9 °C
GATCTTGCTTAAGATC ((((((....)))))) | -38 kcal/mol | 44 °C
GTGTTGGGAAACCAGTAC ((..(((....)))..)) | -11 kcal/mol | 25 °C
GATCGGTGACCCGATC ((((((....)))))) | -36.5 kcal/mol | 55.8 °C
GGTTCTGAAAAGAACC ((((((....)))))) | -33.3 kcal/mol | 59.2 °C
GCGAATGATCGC ((((....)))) | -17.7 kcal/mol | 42.3 °C
GATCGATCACTCGATC ((((((....)))))) | -41.5 kcal/mol | 51.2 °C
GATCACCTTGTGATC ((((((...)))))) | -40.9 kcal/mol | 58.8 °C
GGCGTGGGAAACCATGCC (((.(((....))).))) | -44.5 kcal/mol | 61.4 °C
GTGCATGGAAACGTGTAC ((.((.(....).)).)) | -17.6 kcal/mol | 38.6 °C
GGCGTCGAAAGACGGGCC ((((((....)))..))) | -12.7 kcal/mol | 52 °C
GAGTGTGGAAACGCATTC ((.((.(....).)).)) | -19 kcal/mol | 28.5 °C
GCCCAACGAAAGTTCGGC (((.(((....))).))) | -29.9 kcal/mol | 45.5 °C
GATTGGGCGAAAGCCATC (((..(((....)))))) | -8.31 kcal/mol | 26.8 °C
GGCGGATCGAAAGATGCC (((..(((....)))))) | -22.7 kcal/mol | 46.1 °C
GGTTGCGAAAGCATGACC ((((((....)))..))) | -15.7 kcal/mol | 40.2 °C
GCGTTGCGAAAGCCCCGC (((..((....))..))) | -18.2 kcal/mol | 48.3 °C
GGGTTCGGAAACGGACCC ((((.((....)).)))) | -46.2 kcal/mol | 59.6 °C
GCGTACCAACGC ((((....)))) | -21 kcal/mol | 53.6 °C
GTCAACGAAAGTTTTGAC ((((((....)))..))) | -17.4 kcal/mol | 32.8 °C
GATCCCTCTCGGGATC ((((((....)))))) | -34.3 kcal/mol | 63.5 °C
GATCCTGTGAAGGATC ((((((....)))))) | -35.4 kcal/mol | 58.4 °C

Sequence | folding enthalpy [1] | Tm [2]
GATAGGGCGAAAGCCATC (((..(((....)))))) | -9.11 kcal/mol | 31.2 °C
GCACGCGAAAGCGCTTGC ((((((....)))..))) | -13.3 kcal/mol | 42.8 °C
GTGGGACGAAAGTCTCAC (((.(((....))).))) | -36 kcal/mol | 60 °C
GCTTGCGGAAACGTGAGC (((..((....))..))) | -31.5 kcal/mol | 46.5 °C
GCGGCGTCCGC ((((...)))) | -14.7 kcal/mol | 59.9 °C
GTCAGCGAAAGCTCCGAC ((((((....)))..))) | -13.5 kcal/mol | 28.9 °C
GTTAACGAAAGTTTAAC ((((((....))).))) | -17 kcal/mol | 34.6 °C
GAACAAGGAAACTTGTTC (((((((....))))))) | -44.9 kcal/mol | 53 °C
GCGTATGCGAAAGCACGC (((..(((....)))))) | -20.9 kcal/mol | 53.1 °C
AGTATGAAAATACT (((((....))))) | -15.2 kcal/mol | 32 °C
TTGGTGAAAACCAA (((((....))))) | -15.8 kcal/mol | 44.8 °C
GAGTATGGAAACATACCC (.(((((....))))).) | -19.4 kcal/mol | 31.4 °C
CGTCCGGAAACGGGGACG ((((((....)))..))) | -25 kcal/mol | 48.3 °C
CCCCTGAAAAGGGG (((((....))))) | -25.4 kcal/mol | 57.2 °C
GATCAGCAGCCTGATC ((((((....)))))) | -36.5 kcal/mol | 48.7 °C
GAATAGGGAAACCTATCC (.(((((....))))).) | -15.5 kcal/mol | 26.4 °C
CGGAACGGAAACGTCCCG (((.(((....))).))) | -36.3 kcal/mol | 47.1 °C
GCGATTGGAAACAATCGC (((((((....))))))) | -39.5 kcal/mol | 69 °C
GTAGAACGAAAGTTGTAC (((.(((....))).))) | -31.7 kcal/mol | 42.8 °C
GATCCGCTCCCGGATC ((((((....)))))) | -35.8 kcal/mol | 56.9 °C
GGTTGGCGAAAGCCACC (((.(((....)))))) | -16.5 kcal/mol | 57.7 °C
GCACAAGGAAACTTGCGC ((.((((....)))).)) | -37.9 kcal/mol | 48.4 °C
GTCGACGCGAAAGCGGAC (((..(((....)))))) | -12.8 kcal/mol | 45.4 °C
GATCAGATTGCTGATC ((((((....)))))) | -39.4 kcal/mol | 49.5 °C

Sequence | folding enthalpy [1] | Tm [2]
GCGGGAGCCCGC ((((....)))) | -20 kcal/mol | 56 °C
GTGCCAGGAAACTGGCGC (.(((((....))))).) | -22.8 kcal/mol | 62 °C
GCGGGCGAAAGCCTCCGC ((((((....)))..))) | -25.8 kcal/mol | 53.3 °C
GATCGTTTAGACGATC ((((((....)))))) | -38.2 kcal/mol | 55.6 °C
GGACACGGAAACACGTCC ((((..(....)..)))) | -21.8 kcal/mol | 36.4 °C
TTCGTGAAAACGAA (((((....))))) | -20.2 kcal/mol | 46.4 °C
CGCACCGGAAACGGAGCG (((.(((....))).))) | -37.2 kcal/mol | 60.9 °C
GATCGTGAACACGATC ((((((....)))))) | -34.5 kcal/mol | 63.6 °C
GTCAGGCGAAAGCCGAC (((.(((....)))))) | -16.5 kcal/mol | 60.6 °C
AGTAACTGAAAAGTTACT (((((((....))))))) | -32.3 kcal/mol | 51.6 °C
GATCATTCAATGATC ((((((...)))))) | -30.6 kcal/mol | 47.1 °C
GGCCGTGGAAACGCGGTC (.(((.(....).))).) | -30.3 kcal/mol | 52.5 °C
GCCCACGGAAACGTGGAC (.(((((....))))).) | -14.1 kcal/mol | 50.6 °C
GGTTCAACGAAAGTTACC (((..(((....)))))) | -14.4 kcal/mol | 27.8 °C
GTTCCAGGAAACTGGGAC ((.((((....)))).)) | -27.6 kcal/mol | 49.3 °C
GAACCCGAAAGGGTATTC ((((((....)))..))) | -9.47 kcal/mol | 33.2 °C
GGGGTTGGAAACAACCTC (.(((((....))))).) | -31.5 kcal/mol | 52.5 °C
GAGCACGAAAGTGGTCTC ((((((....)))..))) | -24 kcal/mol | 60 °C
CCTCTGAAAAGAGG (((((....))))) | -20.4 kcal/mol | 48.7 °C
GGGTTCGAAAGAATACCC ((((((....)))..))) | -24.9 kcal/mol | 40.5 °C
GATTAAGCGAAAGCTATC (((..(((....)))))) | -9.58 kcal/mol | 29.5 °C
